According to ChEMBL document CHEMBL4028901, “Novel Antitubercular 6-Dialkylaminopyrimidine Carboxamides from Phenotypic Whole-Cell High Throughput Screening of a SoftFocus Library: Structure-Activity Relationship and Target Identification Studies” (J Med Chem, 2017):
≈ marks a conversion by molar mass, not a printed value. Calls of active or inactive are those of the source. The rule behind the calls is not given here.

Experiments:
[1] = tested on: Mycobacterium tuberculosis; test: Antibacterial activity against GFP-fused Mycobacterium tuberculosis H37RvMA expressing QcrB mutant grown in 7H9/GLU/ADC medium measured on day 7 and day 14 post inoculation by fluorescence plate reader assay; format: functional
In short: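 Mtb::gfp strains (H37RvMa::pMSP12GFP background), two-fold dilutions 20–0.039 µM in 7H9 with Tween-80, glycerol and ADC, or in GAST-Fe pH 6.6, at 5% final DMSO. Cultures grown to OD600 ~0.6 and diluted 1:500 (7H9) or 1:100 (GAST/Fe). […] Data normalised to rifampicin and DMSO controls; MIC90 taken from dose-response curves.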

[2] = tested on: Mycobacterium tuberculosis variant bovis BCG; test: Binding affinity to Mycobacterium bovis BCG Rv3169 using sepharose beads derivatized with 6-((3-aminopropyl)(benzyl)amino)-N-(4-(4-methylpiperazin-1-yl)phenyl)pyrimidine-4-carboxamide by LC-MS/MS based chemoproteomics assay
In short: (§1)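 BCG lysate (0.25 mg) pre-incubated with compound or DMSO, then bound to probe-derivatized sepharose beads (0.04 mM) for 1 h at 4 °C. Six compound concentrations used, top 30 μM with 1:4 steps. Includes vehicle duplicates and rebinding duplicates to measure depletion. Bound proteins eluted and quantified by TMT LC-MS/MS. Apparent Kd corrected for depletion by the beads.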

[3] = tested on: Mycobacterium tuberculosis variant bovis BCG; test: Binding affinity to Mycobacterium bovis BCG Rv3768 using sepharose beads derivatized with 6-((3-aminopropyl)(benzyl)amino)-N-(4-(4-methylpiperazin-1-yl)phenyl)pyrimidine-4-carboxamide by LC-MS/MS based chemoproteomics assay; in short: as §1
[4] = Binding affinity to Mycobacterium bovis BCG Rv3169; design: species or system Mycobacterium tuberculosis variant bovis BCG; settings: read-out: Kd(app)
[5] = Binding affinity to Mycobacterium bovis BCG Rv3768; design: species or system Mycobacterium tuberculosis variant bovis BCG; settings: read-out: Kd(app)

Structure (SMILES) | MIC99 [1] | Activity [2] | Activity [3] | Kd [4] | Kd [5]
COc1ccc(NC(=O)c2cc(N(C)Cc3ccccc3)ncn2)cc1 | 20 µM (≈ 6.97 µg/mL) | – | – | – | –
O=C(Nc1ccccc1)c1ccc(=O)n(Cc2ccc(F)cc2)c1 | – | inactive | inactive | – | –
CN1CCN(c2ccc(NC(=O)c3cc(N(C)Cc4ccc(C(F)(F)F)cc4)ncn3)cc2)CC1 | – | Active | Active | 0.61 to 0.69 µM | 2.1 to 3.8 µM
